# Only some compounds are listed: those with a hit (about 5.7% of all), similar ones and a draw of the others.
# SKKanGAS inh: S. pyogenes SKKanGAS growth inhibitors in kanamycin, primary screen, streptokinase expression inhibitor project, SKKanGAS strain, BacTiter-Glo luminescence; 6 h; inhibition, % at 7.5 µM; 300,000 tested, 1.3% active; AID 1662, 2009;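 active = mean replicate score, as percent of positive control median, at least 50; inconclusive = mean below 50 but one replicate at or above 50; inactive = mean and every replicate below 50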;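 note: strain carries kanamycin resistance gene driven by streptokinase promoter and grows in 40 µg/ml kanamycin; loss of luminescence reflects streptokinase promoter inhibition or plain growth inhibition; 0% = median of DMSO wells and 100% = positive control at its reference dose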
# Calb FLC: C. albicans growth inhibition with fluconazole, primary screen, CaCi-2 strain, Alamar Blue fluorescence | C. albicans CaCi-2 (fluconazole-resistant clinical isolate) + fluconazole, 48 h | growth inhibition, % (test concentration not listed) | 300,000 tested, 0.57% active;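 active = growth inhibition above about 58% in most replicates, limit read from the data, passing the limit was not always enough; inconclusive = exactly half the replicates above a set limit; inactive = most replicates below a set limit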;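 note: all wells also contain fluconazole at 8 µg/ml as a sub-toxic cotreatment; 0% = median of DMSO wells and 100% = median of geldanamycin control wells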
# T cruzi inh: inhibitors of intracellular T. cruzi growth, primary screen, luminescence, NIH3T3 host cells; T. cruzi beta-gal in NIH3T3, 90 h; AID 1885, 2009; inhibition, % (no concentration beside the values); 300,000 tested, 1.4% active;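 active = mean inhibition across valid replicates above about 55%, limit read from the data; inconclusive = mean below that limit but half or more replicates reach it; inactive = mean below it, under half of replicates reach it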;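 note: signal also drops with host cell toxicity which is not excluded here; 0% = plate median of DMSO wells and 100% = zero luminescence signal; higher percent means less beta-gal luminescence so fewer parasites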
#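 System: Mouse NIH/3T3 fibroblasts infected with β-gal-expressing T. cruzi Tulahuen C4 | Quantity: NIH/3T3 cells, 5,000 per well | Reagent: 5000 reporter trypomastigotes per well | Dosing: Compound pinned at 50 nL/well, DMSO | Schedule: 3 h host attachment, then at least 90 h co-culture | Detection: GalScreen luminescence, 60 min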
# Beta cell apopt: inhibitors of cytokine-induced beta cell apoptosis, primary screen, luminescence; AID 435005, 2010; 300,000 tested, 0.8% active; protection from apoptosis, % (test concentration not listed); INS-1E cytokine-induced death, ATP luminescence, 48 h; percent of positive-control rescue, neutral wells zero;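 active = Every replicate reaches about 75%, or at least half do and their mean reaches it too, limit read from the data; inconclusive = At least half of replicates reach the limit but their mean does not; inactive = Under half of replicates reach the limit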;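 note: 0% = cytokine-treated negative control wells and 100% = positive control rescue; higher means more ATP so stronger rescue from cytokine killing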
# CSC inhib: cancer stem cell viability inhibitors, primary screen, luminescence | cancer stem cell-like cells viability | inhibition, % at 7.5 µM | 300,000 tested, 1.1% active | AID 2717, 2010; in the data active = inhibition above about 75%; inconclusive = no clear call, values can overlap the other calls; tested in HMLE shEcad cells
# Mdm2-MdmX inh: inhibitors of human Mdm2-MdmX association, primary screen, cell-based, luminescence, split luciferase, SaOS-2, uHTS; SaOS-2 split-luciferase Mdm2/MdmX complementation; inhibition, % at 8 µM; 330,000 tested, 3% active;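 active = inhibition of at least 50% at 8 µM in the primary screen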
# An asterisk follows results filed as active; ? = inconclusive; . = no result shown.
SMILES,SKKanGAS inh,Calb FLC,T cruzi inh,Beta cell apopt,CSC inhib,Mdm2-MdmX inh
CCn1cc(C(=O)NCc2ccc3c(c2)OCO3)c(=O)c2cc(F)c(N3CCN(C)CC3)cc21,-3,27,60*,4,17,33
Cc1ccc(C)c(-c2csc(NC(=O)C3=COCCO3)n2)c1,6,-16,53,77*,.,2
CCCn1nc([N+](=O)[O-])c(C(C#N)c2nc3ccccc3o2)c(Cl)c1=O (stereo not given),10,22,-16,0,79*,-17
CN(C)S(=O)(=O)c1ccc(N2CCCC2)c(C(=O)NNC(=O)c2ccc(F)cc2)c1,.,.,.,-2,5,-3
CC1=NN(c2ccccc2)C(=O)/C1=C/c1c(O)n(-c2ccc(F)c(Cl)c2)[nH]c1=O,72*,5,-3,1,103*,-47
CC1CCN(S(=O)(=O)c2ccc(NC(=O)Cn3nnc(-c4ccccc4)n3)cc2)CC1,2,-14,49,58,7,7
COc1ccc(-c2nn(C)c(=O)c3ccccc23)cc1CNS(C)(=O)=O,-2,-6,-3,-3,.,42
Cc1ccc(-c2nc(C=Nc3ccc(O)cc3)c(O)o2)cc1,4,20,-132,.,.,.
CC(C)c1cc(C(=O)N2CCCC(Nc3ccc(F)cc3)C2)n[nH]1 (stereo not given),18,5,-11,4,6,13
CCOc1cc(/C=C2\C(=O)N(c3nc(-c4ccc(Br)cc4)cs3)N=C2c2ccccc2)ccc1O,73*,?,11,.,99*,11
O=C(Cc1ccccc1)Nc1ccc(NC(=O)c2ccccc2)nc1,-3,-2,2,4,12,-13
COc1ccc(OC)c(-c2c3cc(O)c(=O)cc-3oc3cc(O)c(O)cc23)c1,.,.,.,1,95*,.
CC(C(=O)Nc1ccc(Cl)cc1)N1C(=O)NC2(CCCC2)C1=O (stereo not given),-3,-9,-3,0,9,3
COc1cc(C(C)=O)ccc1OCC(=O)NCCCn1nc(C)cc1C,.,.,.,0,-9,-12
Cc1cc(C)c(NC(=O)COC(=O)C2=COCCO2)c(Cl)c1,-1,-7,-3,.,12,4
O=C(Oc1ccc(NC2=NS(=O)(=O)c3ccccc32)cc1)c1cccnc1,59*,2,-8,.,-10,4
O=C(O)CNC(=O)/C(=C\c1ccc2c(c1)OCO2)NC(=O)c1ccc(Br)cc1,-10,11,-6,.,2,14
CN(C(=O)COC(=O)c1ccc(Br)c(S(=O)(=O)N2CCOCC2)c1)C1CCCCC1,.,.,.,2,-1,15
COc1ccc([C@H]2CC(=O)C=C(/C=C/Cc3ccccc3)C2)cc1,.,.,.,-8,33,29
CCOc1ccc(Nc2nc(NCC3CCCO3)c3ccccc3n2)cc1 (stereo not given),-7,99*,48,52,-15,28
CCOC(=O)CCCNC(=O)CN1CCC(c2nc3ccccc3s2)CC1,-8,-3,21,0,.,-4
Cc1cccc(N=C2N=C(N)c3ccccc32)c1,1,-2,-8,-6,-2,48
O=C(NCc1ccc(Cl)cc1)c1n[nH]c([N+](=O)[O-])c1Cl,31,97*,2,-1,24,-13
C#CCn1c(=NC(=O)c2ccc(S(=O)(=O)N3CCCc4ccccc43)cc2)sc2cc(S(N)(=O)=O)ccc21,23,-2,55*,1,.,15
CC(=O)N1CCC(=NNc2nc3ccccc3s2)CC1,0,99*,13,-9,-7,-39
COc1ccc(/C=C/C(=O)NC(=S)NNC(=O)Cc2cccs2)cc1OC,67*,2,-23,7,17,34

# Compound activity deposited in PubChem by several laboratories.
